Experimental findings from ChEMBL document CHEMBL1143805, “Synthesis and antimicrobial activities of some novel 1,2,4-triazolo[3,4-b]-1,3,4-thiadiazoles and 1,2,4-triazolo[3,4-b]-1,3,4-thiadiazines carrying thioalkyl and sulphonyl phenoxy moieties” (2007) are described below.

One may read the MIC as the lowest concentration found to suppress growth.

Assay [1] has as its system Trichophyton benhamiae. Put plainly: Antifungal activity against Trichophyton mentagrophytes. The class given is functional, Arthroderma benhamiae. Particulars: for MIC: Trichophyton benhamiae. In a few lines: (§1)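 Agar-well diffusion on Sabouraud agar at pH 5.7. Plates were lawned with a saline spore suspension (one loopful in 3 ml), decanted and dried 1 h at 37 °C. Compounds in DMSO went into punched wells, with a DMSO solvent control. Plates were run in triplicate and kept at 37 °C for 3-4 days, with inhibition-zone diameter as read-out.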

Assay [2] deals with Klebsiella pneumoniae. Put plainly: Antibacterial activity against Klebsiella pneumoniae. The format is functional. The note with it: for MIC: Klebsiella pneumoniae. In a few lines: (§2)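 MIC by serial dilution in Mueller-Hinton broth tubes, pH adjusted to 5.0 with phosphate buffer. A standardized bacterial suspension was inoculated and incubated 16-18 h at 37 °C, and MIC was read as the lowest concentration with no visible growth. Zones were also measured in agar wells on seeded plates, with compounds in DMSO and a DMSO control, triplicate plates, 37 °C for 3-4 days.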

Assay [3] has as its system Pseudomonas aeruginosa. Put plainly: Antibacterial activity against Pseudomonas aeruginosa ATCC 27853. The class given is functional. The note with it: for MIC: Pseudomonas aeruginosa, ATCC 27853. Summed up:
as §2

Assay [4] deals with Talaromyces marneffei. Briefly: Antifungal activity against Penicillium marneffei. The class given is functional. The note with it: for MIC: Talaromyces marneffei. In a few lines:
as §1

Assay [5] concerns Staphylococcus aureus. Briefly: Antibacterial activity against Staphylococcus aureus ATCC 25923. The class given is functional. Particulars: for MIC: Staphylococcus aureus, ATCC 25923. Summed up: as §2
For assay [6], the system named is Aspergillus flavus. Put plainly: Antifungal activity against Aspergillus flavus NCIM 524. The class given is functional. Particulars: for MIC: Aspergillus flavus, NCIM 524. In a few lines:
as §1

For assay [7], the system named is Escherichia coli. Put plainly: Antibacterial activity against Escherichia coli ATCC 25922. The format is functional. The note with it: for MIC: Escherichia coli, ATCC 25922. Summed up:
as §2

The subject of assay [8] is Aspergillus fumigatus. Put plainly: Antifungal activity against Aspergillus fumigatus NCIM 902. The format is functional. The note with it: for MIC: Aspergillus fumigatus, NCIM 902.

Values after ≈ are worked out from the molar mass of the structure shown.

Turning to `CCSc1ccc(OCc2nnc3sc(-c4cccc(Cl)c4Cl)nn23)cc1`, the “inhibition zone (IZ)” value in assay [1], in assay [2], in assay [3], in assay [4], in assay [5] and in assay [6] was <10 mm in each case. The “inhibition zone (IZ)” value in assay [7] and in assay [8] was <10 mm throughout. The MIC in assay [1], in assay [2], in assay [3], in assay [4], in assay [5] and in assay [6] was 25 µg/mL (≈ 57.2 µM) throughout. Further, the MIC in assay [7] and in assay [8] was 25 µg/mL (≈ 57.2 µM) in each case.
For the molecule `CCSc1ccc(OCc2nnc3sc(-c4ccccc4Cl)nn23)cc1`, the “inhibition zone (IZ)” value in assay [1], in assay [2], in assay [3], in assay [4], in assay [5] and in assay [6] was <10 mm throughout. Moreover, the “inhibition zone (IZ)” value in assay [7] and in assay [8] was <10 mm each time. The MIC in assay [1], in assay [2], in assay [3], in assay [4], in assay [5] and in assay [6] was 25 µg/mL (≈ 62 µM) each time. The MIC in assay [7] and in assay [8] was 25 µg/mL (≈ 62 µM) in each case.
Turning to `CSc1ccc(OCc2nnc3sc(-c4ccccc4)nn23)cc1`, the “inhibition zone (IZ)” value in assay [1], in assay [2], in assay [3], in assay [4], in assay [5] and in assay [6] was 16 mm in each case. The “inhibition zone (IZ)” value in assay [7] and in assay [8] was 16 mm throughout. Further, the MIC in assay [1], in assay [2], in assay [3], in assay [4], in assay [5] and in assay [6] was 6.25 µg/mL (≈ 17.6 µM) in each case. The MIC in assay [7] and in assay [8] was 6.25 µg/mL (≈ 17.6 µM) each time.
As to `CCSc1ccc(OCc2nnc3sc(-c4ccc(C)cc4)nn23)cc1`, the “inhibition zone (IZ)” value was <10 mm in assay [1]; 16 mm in assay [2]; 16 mm in assay [3]; 16 mm in assay [4]; 16 mm in assay [5]; <10 mm in assay [6]. The “inhibition zone (IZ)” value in assay [7] is on record as 16 mm; in assay [8] it was <10 mm. Also, the MIC in assay [1] amounted to 25 µg/mL (≈ 65.4 µM); in assay [2] it was 6.25 µg/mL (≈ 16.3 µM); in assay [3], 6.25 µg/mL (≈ 16.3 µM); in assay [4], 6.25 µg/mL (≈ 16.3 µM); in assay [5] it was 6.25 µg/mL (≈ 16.3 µM); in assay [6], 25 µg/mL (≈ 65.4 µM). In addition, the MIC in assay [7] was found to be 6.25 µg/mL (≈ 16.3 µM); in assay [8] it was 25 µg/mL (≈ 65.4 µM).
For the molecule `CCSc1ccc(OCc2nnc3sc(-c4ccccc4N)nn23)cc1`, the “inhibition zone (IZ)” value in assay [1], in assay [2], in assay [3], in assay [4], in assay [5] and in assay [6] was <10 mm in each case. For the same molecule, the “inhibition zone (IZ)” value in assay [7] and in assay [8] was <10 mm in each case. The MIC in assay [1], in assay [2], in assay [3], in assay [4], in assay [5] and in assay [6] was 25 µg/mL (≈ 65.2 µM) each time. Moreover, the MIC in assay [7] and in assay [8] was 25 µg/mL (≈ 65.2 µM) each time.
